Test results reported in ChEMBL document CHEMBL4219177, “Synthesis and evaluation of the antibacterial activities of aryl substituted dihydrotriazine derivatives” (Bioorg Med Chem Lett, 2018).
≈ marks a conversion by molar mass, not a printed value.

Legend:
Escherichia coli = assay: Antibacterial activity against Escherichia coli 1924 after 24 hrs by two-fold serial dilution method; format: functional; conditions: Escherichia coli, 1924, 24 h
How it was run: (§1)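 Bacteria grown to mid-log phase in Mueller-Hinton broth, diluted 1000-fold, and inoculated at 10^5 CFU/mL. Compounds were dissolved in DMSO (final ≤0.05%) and two-fold serially diluted. MIC was the lowest concentration giving complete growth inhibition after 24 h at 37 °C, with growth read as absorbance at 650 nm. Each experiment was run three times.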

Salmonella typhimurium = assay: Antibacterial activity against Salmonella typhimurium 2421 after 24 hrs by two-fold serial dilution method; format: functional, Salmonella enterica subsp. enterica serovar Typhimurium; conditions: Salmonella enterica, 2421, 24 h; how it was run: as §1
Staphylococcus aureus [1] = assay: Antibacterial activity against quinolone-resistant Staphylococcus aureus isolate CCARM 3505 after 24 hrs by two-fold serial dilution method; format: functional; conditions: isolate CCARM 3505, 24 h
How it was run: (§2)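 Broth microdilution MIC. Bacteria were grown to mid-log phase in Mueller-Hinton broth, diluted 1000-fold, and inoculated at 10^5 CFU/mL. Compounds in DMSO (final ≤0.05%) were tested as two-fold serial dilutions from 64 to 0.25. Plates were incubated 24 h at 37 °C and growth read as absorbance at 650 nm. MIC = concentration completely inhibiting growth. Experiments were run three times.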

Pseudomonas aeruginosa = assay: Antibacterial activity against Pseudomonas aeruginosa 2742 after 24 hrs by two-fold serial dilution method; format: functional; conditions: Pseudomonas aeruginosa, 2742, 24 h; how it was run: as §1
Staphylococcus aureus [2] = assay: Antibacterial activity against Staphylococcus aureus 4220 after 24 hrs by two-fold serial dilution method; format: functional; conditions: RN4220, 24 h; how it was run: as §2
Candida albicans = assay: Antifungal activity against Candida albicans 7535 after 24 hrs by two-fold serial dilution method; format: functional; conditions: Candida albicans, 7535, 24 h
Staphylococcus aureus [3] = assay: Antibacterial activity against methicillin-resistant Staphylococcus aureus isolate CCARM 3167 after 24 hrs by two-fold serial dilution method; format: functional; conditions: isolate CCARM 3167, 24 h
Streptococcus mutans = assay: Antibacterial activity against Streptococcus mutans 3289 after 24 hrs by two-fold serial dilution method; format: functional; conditions: Streptococcus mutans, 3289, 24 h
L02 = assay: Cytotoxicity against human L02 cells assessed as growth inhibition after 24 hrs by MTT assay; format: cell-based; conditions: L02, 24 h

| SMILES | MIC (Escherichia coli) [mg/L] | MIC (Salmonella typhimurium) [mg/L] | MIC (Staphylococcus aureus [1]) [mg/L] | MIC (Pseudomonas aeruginosa) [mg/L] | MIC (Staphylococcus aureus [2]) | MIC (Candida albicans) [mg/L] | MIC (Staphylococcus aureus [3]) | MIC (Streptococcus mutans) [mg/L] | IC50 (L02) [µM] |
| --- | --- | --- | --- | --- | --- | --- | --- | --- | --- |
| CN(C)C1=NC(c2ccc3cc(OCC(=O)c4ccccc4)ccc3c2)N=C(N)N1 (stereo not drawn) | 64 (≈ 159 µM) | > 64 | 32 (≈ 79.7 µM) | > 64 | 32 mg/L | 32 (≈ 79.7 µM) | 32 mg/L | 64 (≈ 159 µM) |  |
| CN(C)C1=NC(c2ccc(/C=C/C(=O)c3ccc(F)cc3)cc2)N=C(N)N1 (stereo not drawn) | 32 (≈ 87.6 µM) | > 64 | 32 (≈ 87.6 µM) | > 64 | 32 mg/L | 32 (≈ 87.6 µM) | 32 mg/L | 16 (≈ 43.8 µM) |  |
| CN(C)C1=NC(c2ccc3cc(OCc4ccc(Br)cc4)ccc3c2)N=C(N)N1 (stereo not drawn) | 1 (≈ 2.21 µM) | 64 (≈ 141 µM) | 1 (≈ 2.21 µM) | 64 (≈ 141 µM) | 1 mg/L | 1 (≈ 2.21 µM) | 1 mg/L | 1 (≈ 2.21 µM) |  |
| CN(C)C1=NC(c2ccc3cc(OCC(=O)c4ccc(Br)cc4)ccc3c2)N=C(N)N1 (stereo not drawn) | 8 (≈ 16.7 µM) | 64 (≈ 133 µM) | 4 (≈ 8.33 µM) | 64 (≈ 133 µM) | 16.7 µM | 16 (≈ 33.3 µM) | 8.35 µM | 8 (≈ 16.7 µM) | 58.7 |
| CN(C)C1=NC(c2ccc(/C=C/C(=O)c3ccc(Br)cc3)cc2)N=C(N)N1 (stereo not drawn) | 16 (≈ 37.5 µM) | > 64 | 8 (≈ 18.8 µM) | > 64 | 16 mg/L | 16 (≈ 37.5 µM) | 8 mg/L | 16 (≈ 37.5 µM) |  |
| CN(C)C1=NC(c2ccc3cc(OCc4ccc(Cl)cc4)ccc3c2)N=C(N)N1 (stereo not drawn) | 1 (≈ 2.45 µM) | 64 (≈ 157 µM) | 1 (≈ 2.45 µM) | 64 (≈ 157 µM) | 1 mg/L | 1 (≈ 2.45 µM) | 1 mg/L | 1 (≈ 2.45 µM) |  |
| CN(C)C1=NC(c2ccc3cc(OCc4ccccc4)ccc3c2)N=C(N)N1 (stereo not drawn) | 8 (≈ 21.4 µM) | > 64 | 8 (≈ 21.4 µM) | > 64 | 16 mg/L | 8 (≈ 21.4 µM) | 8 mg/L | 8 (≈ 21.4 µM) |  |
| COc1ccccc1C(=O)/C=C/c1ccc(C2N=C(N)NC(N(C)C)=N2)cc1 (stereo not drawn) | 64 (≈ 170 µM) | > 64 | 64 (≈ 170 µM) | > 64 | 64 mg/L | 32 (≈ 84.8 µM) | 64 mg/L | 64 (≈ 170 µM) |  |
| Cc1ccc(COc2ccc(C3N=C(N)NC(N(C)C)=N3)cc2)cc1 (stereo not drawn) | 16 (≈ 47.4 µM) | > 64 | 32 (≈ 94.8 µM) | > 64 | 32 mg/L | 16 (≈ 47.4 µM) | 32 mg/L | 16 (≈ 47.4 µM) |  |
| CN(C)C1=NC(c2ccc3cc(OCc4ccccc4F)ccc3c2)N=C(N)N1 (stereo not drawn) | 4 (≈ 10.2 µM) | 64 (≈ 163 µM) | 4 (≈ 10.2 µM) | 64 (≈ 163 µM) | 2 mg/L | 4 (≈ 10.2 µM) | 2 mg/L | 4 (≈ 10.2 µM) |  |
| Cc1ccc(C(=O)/C=C/c2ccc(C3N=C(N)NC(N(C)C)=N3)cc2)c(C)c1 (stereo not drawn) | 32 (≈ 85.2 µM) | > 64 | 32 (≈ 85.2 µM) | > 64 | 32 mg/L | 32 (≈ 85.2 µM) | 32 mg/L | 32 (≈ 85.2 µM) |  |
| Cc1ccc(C(=O)/C=C/c2ccc(C3N=C(N)NC(N(C)C)=N3)cc2)cc1 (stereo not drawn) | 32 (≈ 88.5 µM) | > 64 | 16 (≈ 44.3 µM) | > 64 | 32 mg/L | 16 (≈ 44.3 µM) | 16 mg/L | 16 (≈ 44.3 µM) |  |
| CN(C)C1=NC(c2ccc3cc(OCc4cccc(Cl)c4)ccc3c2)N=C(N)N1 (stereo not drawn) | 1 (≈ 2.45 µM) | 64 (≈ 157 µM) | 1 (≈ 2.45 µM) | 64 (≈ 157 µM) | 2 mg/L | 1 (≈ 2.45 µM) | 1 mg/L | 2 (≈ 4.9 µM) |  |
| COc1c(N2C[C@@H]3CCCN[C@@H]3C2)c(F)cc2c(=O)c(C(=O)O)cn(C3CC3)c12 [MOXIFLOXACIN] |  |  | 1 (≈ 2.49 µM) | 0.5 (≈ 1.25 µM) | 4 mg/L |  |  |  |  |
| OC(Cn1cncn1)(Cn1cncn1)c1ccc(F)cc1F [FLUCONAZOLE] |  |  |  |  |  |  |  | 1 (≈ 3.27 µM) |  |
| CN(C)C1=NC(c2ccc(/C=C/C(=O)c3ccccc3)cc2)N=C(N)N1 (stereo not drawn) | 64 (≈ 184 µM) | > 64 | 32 (≈ 92.1 µM) | > 64 | 32 mg/L | 32 (≈ 92.1 µM) | 32 mg/L | 32 (≈ 92.1 µM) |  |
| COc1cccc(C(=O)/C=C/c2ccc(C3N=C(N)NC(N(C)C)=N3)cc2)c1 (stereo not drawn) | 16 (≈ 42.4 µM) | > 64 | 16 (≈ 42.4 µM) | > 64 | 32 mg/L | 16 (≈ 42.4 µM) | 16 mg/L | 16 (≈ 42.4 µM) |  |
| COc1c(N2CCNC(C)C2)c(F)cc2c(=O)c(C(=O)O)cn(C3CC3)c12 (stereo not drawn) [GATIFLOXACIN] | 2 (≈ 5.33 µM) |  | 8 (≈ 21.3 µM) | 1 (≈ 2.66 µM) | 0.25 mg/L | 0.5 (≈ 1.33 µM) | 2 mg/L | 0.25 (≈ 0.666 µM) |  |
| CN(C)C1=NC(c2ccc(OCC(=O)c3ccc(Br)cc3)cc2)N=C(N)N1 (stereo not drawn) | 64 (≈ 149 µM) | > 64 | 64 (≈ 149 µM) | > 64 | 32 mg/L | 32 (≈ 74.4 µM) | 32 mg/L | 32 (≈ 74.4 µM) |  |
| CN(C)C1=NC(c2ccc(OCc3ccc(F)cc3)cc2)N=C(N)N1 (stereo not drawn) | 64 (≈ 187 µM) | > 64 | 64 (≈ 187 µM) | > 64 | 64 mg/L | 64 (≈ 187 µM) | 32 mg/L | 64 (≈ 187 µM) |  |
| CN(C)C1=NC(c2ccc3cc(OCc4ccccc4Cl)ccc3c2)N=C(N)N1 (stereo not drawn) | 1 (≈ 2.45 µM) | 64 (≈ 157 µM) | 1 (≈ 2.45 µM) | 64 (≈ 157 µM) | 2 mg/L | 1 (≈ 2.45 µM) | 1 mg/L | 2 (≈ 4.9 µM) |  |
| CN(C)C1=NC(c2ccc(OCC(=O)c3ccccc3)cc2)N=C(N)N1 (stereo not drawn) | > 64 | > 64 | > 64 | > 64 | > 64 mg/L | > 64 | > 64 mg/L | > 64 |  |
| Cc1ccc(COc2ccc3cc(C4N=C(N)NC(N(C)C)=N4)ccc3c2)cc1 (stereo not drawn) | 2 (≈ 5.16 µM) | 64 (≈ 165 µM) | 2 (≈ 5.16 µM) | 64 (≈ 165 µM) | 2 mg/L | 4 (≈ 10.3 µM) | 2 mg/L | 2 (≈ 5.16 µM) |  |
| CN(C)C1=NC(c2ccc(/C=C/C(=O)c3ccccc3Br)cc2)N=C(N)N1 (stereo not drawn) | 64 (≈ 150 µM) | > 64 | 32 (≈ 75.1 µM) | > 64 | 64 mg/L | 32 (≈ 75.1 µM) | 32 mg/L | 16 (≈ 37.5 µM) |  |
| CN(C)C1=NC(c2ccc(OCc3ccccc3)cc2)N=C(N)N1 (stereo not drawn) | 32 (≈ 98.9 µM) | > 64 | 32 (≈ 98.9 µM) | > 64 | 64 mg/L | 32 (≈ 98.9 µM) | 32 mg/L | 32 (≈ 98.9 µM) |  |
